Measured values reported in ChEMBL document CHEMBL4390654, “Microwave-assisted solid-phase synthesis of antisense acpP peptide nucleic acid-peptide conjugates active against colistin- and tigecycline-resistant E. coli and K. pneumoniae” (Eur J Med Chem, 2019).

What was measured:
Escherichia coli [1] = assay: Antibacterial activity against multi-drug resistant Escherichia coli NMI 3548/14 assessed as reduction in microbial growth incubated for 20 hrs; assay type: functional; settings: NMI 3548/14, 20 h
Summary of the method: (§1)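 Broth microdilution MIC (modified Hancock protocol) in non-binding polystyrene plates. Inoculum ~2 × 10^5 CFU/mL in Mueller-Hinton broth with Mg²⁺ and Ca²⁺ at 4 mg/L each. Compounds dissolved in water, diluted in 0.01% acetic acid/0.2% BSA (final), added as 10× stocks. Covered plates incubated 20 h at 35 °C (± 2 °C) with 220 rpm circular shaking before MIC read.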

Staphylococcus aureus = assay: Antibacterial activity against Staphylococcus aureus ATCC 29213 assessed as reduction in microbial growth incubated for 20 hrs; assay type: functional; settings: ATCC 29213, 20 h
Summary of the method: (§2)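 Broth microdilution MIC after a modified Hancock protocol for cationic peptides, in non-binding polystyrene plates. Inoculum ~2 × 10^5 CFU/mL in Mueller-Hinton broth with Mg²⁺ and Ca²⁺ at 4 mg/L each. Compounds dissolved in water, diluted in 0.01% acetic acid, 0.2% BSA (final), added as 10× aliquots. Covered plates incubated 20 h at 35 °C (± 2 °C) with shaking at 220 rpm. MIC read as lowest inhibiting concentration.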

Klebsiella pneumoniae [2] = assay: Antibacterial activity against multi-drug resistant Klebsiella pneumoniae NMI 2697/14 assessed as reduction in microbial growth incubated for 20 hrs; assay type: functional; settings: NMI 2697/14, 20 h; summary of the method: as §1
Klebsiella pneumoniae [3] = assay: Antibacterial activity against Klebsiella pneumoniae ATCC 13883 assessed as reduction in microbial growth incubated for 20 hrs; assay type: functional; settings: ATCC 13883, 20 h; summary of the method: as §2
[4] = Hemolytic activity against RBC (unknown origin) at 100 uM; assay type: ADME, cell-based, Erythrocyte; settings: red blood cells (erythrocytes); read-out: Activity
Escherichia coli [5] = assay: Antibacterial activity against multi-drug resistant Escherichia coli NMI 3898/15 assessed as reduction in microbial growth incubated for 20 hrs; assay type: functional; settings: NMI 3898/15, 20 h; summary of the method: as §1
Escherichia coli [6] = assay: Antibacterial activity against Escherichia coli lacking a functional SbmA assessed as reduction in microbial growth incubated for 20 hrs; summary of the method: as §2
Klebsiella pneumoniae [7] = assay: Antibacterial activity against multi-drug resistant Klebsiella pneumoniae NMI 3081/09 assessed as reduction in microbial growth incubated for 20 hrs; assay type: functional; settings: NMI 3081/09, 20 h; summary of the method: as §1
Escherichia coli [8] = assay: Antibacterial activity against Escherichia coli ATCC 25922 assessed as reduction in microbial growth incubated for 20 hrs; assay type: functional; settings: ATCC 25922, 20 h; summary of the method: as §1
[9] = Ratio of MIC for Escherichia coli ATCC 25922 to MIC against Escherichia coli NMI 3898/15; assay type: functional
Acinetobacter baumannii [10] = assay: Antibacterial activity against Acinetobacter baumannii ATCC 19606 assessed as reduction in microbial growth incubated for 20 hrs; assay type: functional; settings: ATCC 19606 = CIP 70.34 = JCM 6841, 20 h; summary of the method: as §2
[11] = Ratio of MIC for Escherichia coli ATCC 25922 to MIC for Klebsiella pneumoniae ATCC 13883; assay type: functional
Pseudomonas aeruginosa [12] = assay: Antibacterial activity against Pseudomonas aeruginosa PAO1 assessed as reduction in microbial growth incubated for 20 hrs; assay type: functional; settings: PAO1, 20 h; summary of the method: as §2
Pseudomonas aeruginosa [13] = assay: Antibacterial activity against Pseudomonas aeruginosa ATCC 27853 assessed as reduction in microbial growth incubated for 20 hrs; assay type: functional; settings: ATCC 27853, 20 h; summary of the method: as §2
[14] = Ratio of MIC for Escherichia coli lacking functional SbmA to MIC for Escherichia coli ATCC 25922
Escherichia coli [15] = assay: Antibacterial activity against NDM-5 producing multi-drug resistant Escherichia coli NMI 636/15 ST405 assessed as reduction in microbial growth incubated for 20 hrs; assay type: functional; settings: NMI 636/15 ST405, 20 h; summary of the method: as §1
Escherichia coli [16] = assay: Antibacterial activity against NDM-1 producing multi-drug resistant Escherichia coli NMI 3371/16 ST101 assessed as reduction in microbial growth incubated for 20 hrs; assay type: functional; settings: NMI 3371/16 ST101, 20 h; summary of the method: as §1
Escherichia coli [17] = assay: Antibacterial activity against NDM-1 producing multi-drug resistant Escherichia coli NMI 5428/11 ST410 assessed as reduction in microbial growth incubated for 20 hrs; assay type: functional; settings: NMI 5428/11 ST410, 20 h; summary of the method: as §1
Pseudomonas aeruginosa [18] = assay: Antibacterial activity against multi-drug resistant Pseudomonas aeruginosa NMI 506/17 assessed as reduction in microbial growth incubated for 20 hrs; assay type: functional; settings: NMI 506/17, 20 h; summary of the method: as §1
Acinetobacter baumannii [19] = assay: Antibacterial activity against Acinetobacter baumannii NMI 3658/17 assessed as reduction in microbial growth incubated 20 hrs; assay type: functional; settings: NMI 3658/17, 20 h; summary of the method: as §2

Structure (SMILES)	MIC (Escherichia coli [1]) [µg/mL]	MIC (Staphylococcus aureus) [µg/mL]	MIC (Klebsiella pneumoniae [2]) [µg/mL]	MIC (Klebsiella pneumoniae [3]) [µg/mL]	hemolysis at 100 µM [4] [%]	MIC (Escherichia coli [5]) [µg/mL]	MIC (Escherichia coli [6]) [µg/mL]	MIC (Klebsiella pneumoniae [7]) [µg/mL]	MIC (Escherichia coli [8]) [µg/mL]	Ratio [9]	MIC (Acinetobacter baumannii [10]) [µg/mL]	Ratio [11]	MIC (Pseudomonas aeruginosa [12]) [µg/mL]	MIC (Pseudomonas aeruginosa [13]) [µg/mL]	Ratio [14]	MIC (Escherichia coli [15]) [µg/mL]	MIC (Escherichia coli [16]) [µg/mL]	MIC (Escherichia coli [17]) [µg/mL]	MIC (Pseudomonas aeruginosa [18]) [µg/mL]	MIC (Acinetobacter baumannii [19]) [µg/mL]
CC[C@H](C)[C@H](NC(=O)[C@@H]1CCCN1C(=O)[C@H](CCCNC(=N)N)NC(=O)[C@@H]1CCCN1C(=O)[C@H](Cc1cnc[nH]1)NC(=O)[C@H](CO)NC(=O)[C@@H](NC(=O)[C@@H]1CCCN1C(=O)[C@H](CCCNC(=N)N)NC(=O)[C@@H]1CCCN1C(=O)[C@H](CO)NC(=O)[C@H](Cc1ccc(O)cc1)NC(=O)[C@@H]1CCCN1C(=O)[C@H](CCCNC(=N)N)NC(=O)[C@@H]1CCCN1C(=O)[C@H](CCCNC(=N)N)NC(=O)CCCCCNC(=O)[C@@H](N)CCCNC(=N)N)[C@@H](C)O)C(=O)N[C@@H](CCCNC(=N)N)C(=O)N[C@H](C(=O)N[C@@H](CSC1CC(=O)N(CCC(=O)NCCOCCOC(=O)N[C@@H](CS)C(=O)N[C@H](C(=O)N[C@@H](CS)C(=O)N[C@@H](C)C(=O)N[C@H](C(=O)N[C@@H](C)C(=O)N[C@@H](CS)C(=O)N[C@H](C(=O)N[C@@H](CS)C(=O)N[C@H](C(N)=O)[C@@H](C)O)[C@@H](C)O)[C@@H](C)O)[C@@H](C)O)C1=O)C(N)=O)C(C)C (stereo partly drawn)	2 to 8	> 64	32 to 64	4 to 8	< 1	8 to 32	> 64	64	16	2 to 8	> 64	2 to 4	> 64							
CC[C@H](C)[C@H](NC(=O)[C@@H]1CCCN1C(=O)[C@H](CCCNC(=N)N)NC(=O)[C@@H]1CCCN1C(=O)[C@H](Cc1cnc[nH]1)NC(=O)[C@H](CO)NC(=O)[C@@H](NC(=O)[C@@H]1CCCN1C(=O)[C@H](CCCNC(=N)N)NC(=O)[C@@H]1CCCN1C(=O)[C@H](CO)NC(=O)[C@H](Cc1ccc(O)cc1)NC(=O)[C@@H]1CCCN1C(=O)[C@H](CCCNC(=N)N)NC(=O)[C@@H]1CCCN1C(=O)[C@H](CCCNC(=N)N)NC(=O)CCCCCNC(=O)[C@@H](N)CCCNC(=N)N)[C@@H](C)O)C(=O)N[C@@H](CCCNC(=N)N)C(=O)N[C@H](C(=O)N[C@@H](CS)C(=O)N[C@H](C(=O)N[C@@H](CS)C(=O)N[C@@H](C)C(=O)N[C@H](C(=O)N[C@@H](C)C(=O)N[C@@H](CS)C(=O)N[C@H](C(=O)N[C@@H](CS)C(=O)N[C@H](C(N)=O)[C@@H](C)O)[C@@H](C)O)[C@@H](C)O)[C@@H](C)O)C(C)C	1 to 2	> 64	32	2 to 4	< 1	4	> 64	8	4	2 to 8	64		> 64	> 64	> 16	1	0.5	1	> 64	32
CC[C@@H](C)[C@@H](NC(=O)[C@H]1CCCN1C(=O)[C@@H](CCCNC(=N)N)NC(=O)[C@H]1CCCN1C(=O)[C@@H](Cc1cnc[nH]1)NC(=O)[C@@H](CO)NC(=O)[C@H](NC(=O)[C@H]1CCCN1C(=O)[C@@H](CCCNC(=N)N)NC(=O)[C@H]1CCCN1C(=O)[C@@H](CO)NC(=O)[C@@H](Cc1ccc(O)cc1)NC(=O)[C@H]1CCCN1C(=O)[C@@H](CCCNC(=N)N)NC(=O)[C@H]1CCCN1C(=O)[C@@H](CCCNC(=N)N)NC(=O)CCCCCNC(=O)[C@H](N)CCCNC(=N)N)[C@H](C)O)C(=O)N[C@H](CCCNC(=N)N)C(=O)N[C@@H](C(N)=O)C(C)C	> 64	> 64	> 64	> 64	< 1	> 64	> 64	> 64	> 64		> 64		> 64							
